Measurements taken from ChEMBL document CHEMBL5058577, “EUbOPEN Chemogenomics Library 2 (Multiplex)” (2022).

Test system: Fibroblast
Assay: Multiplex assay against human fibroblast
Format: toxicity, cell-based
In short: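 Phenotypes for tubulin, mitochondrial mass and membrane permeability are expressed as per cents of healthy-nucleus cells. Cells were stained live at seeding with Hoechst33342, BioTracker Green Microtubule Cytoskeleton Dye, MitoTracker Red and Annexin V Alexa Fluor 680, then imaged after compound addition on a CQ1 microscope at 37°C and 5% CO2. Machine-learning gating in CellPathfinder separated Hoechst high-intensity objects from normal cells, divided normal cells by nuclear state (healthy, pyknosed, fragmented) and divided pyknosed cells into mitotic or apoptotic.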

[1] = 12 h, 1 µM, compound concentration 1 uM, replicate 1
[2] = 12 h, 1 µM, compound concentration 1 uM, replicate 2
[3] = 12 h, 10 µM, compound concentration 10 uM, replicate 1
[4] = 12 h, 10 µM, compound concentration 10 uM, replicate 2
[5] = 24 h, 1 µM, compound concentration 1 uM, replicate 1
[6] = 24 h, 1 µM, compound concentration 1 uM, replicate 2
[7] = 24 h, 10 µM, compound concentration 10 uM, replicate 1
[8] = 24 h, 10 µM, compound concentration 10 uM, replicate 2
[9] = 48 h, 1 µM, compound concentration 1 uM, replicate 1
[10] = 48 h, 1 µM, compound concentration 1 uM, replicate 2
[11] = 48 h, 10 µM, compound concentration 10 uM, replicate 1
[12] = 48 h, 10 µM, compound concentration 10 uM, replicate 2

## Br.CS(=O)(=O)Nc1c(O)ccc2c1CCCC2C1=NCCN1 (configuration not stated)
[1]
  Population Apoptotic (%): 17%
  Population Fragmented Nuclei (%): 9%
  Population Healthy Nuclei (%): 76%
  Population Hoechst High Intensity Objects (%): 1%
  Population Membrane Permeable-Phenotype (%): 0%
  Population Mitochondria Different-Phenotype (%): 5%
  Population Mitotic Cells (%): 82%
  Population Normal (%): 98%
  Population Pyknosed Nuclei (%): 14%
  Population Tubulin-Different-Phenotype (%): 20%
  Total Cell Count: 167
[2]
  Population Apoptotic (%): 31%
  Population Fragmented Nuclei (%): 32%
  Population Healthy Nuclei (%): 47%
  Population Hoechst High Intensity Objects (%): 8%
  Population Membrane Permeable-Phenotype (%): 7%
  Population Mitochondria Different-Phenotype (%): 8%
  Population Mitotic Cells (%): 68%
  Population Normal (%): 91%
  Population Pyknosed Nuclei (%): 19%
  Population Tubulin-Different-Phenotype (%): 38%
  Total Cell Count: 192
[3]
  Population Apoptotic (%): 38%
  Population Fragmented Nuclei (%): 20%
  Population Healthy Nuclei (%): 47%
  Population Hoechst High Intensity Objects (%): 6%
  Population Membrane Permeable-Phenotype (%): 1%
  Population Mitochondria Different-Phenotype (%): 7%
  Population Mitotic Cells (%): 61%
  Population Normal (%): 93%
  Population Pyknosed Nuclei (%): 31%
  Population Tubulin-Different-Phenotype (%): 21%
  Total Cell Count: 148
[4]
  Population Apoptotic (%): 33%
  Population Fragmented Nuclei (%): 38%
  Population Healthy Nuclei (%): 45%
  Population Hoechst High Intensity Objects (%): 0%
  Population Membrane Permeable-Phenotype (%): 12%
  Population Mitochondria Different-Phenotype (%): 5%
  Population Mitotic Cells (%): 66%
  Population Normal (%): 99%
  Population Pyknosed Nuclei (%): 16%
  Population Tubulin-Different-Phenotype (%): 43%
  Total Cell Count: 129
[5]
  Population Apoptotic (%): 56%
  Population Fragmented Nuclei (%): 12%
  Population Healthy Nuclei (%): 77%
  Population Hoechst High Intensity Objects (%): 1%
  Population Membrane Permeable-Phenotype (%): 0%
  Population Mitochondria Different-Phenotype (%): 3%
  Population Mitotic Cells (%): 43%
  Population Normal (%): 98%
  Population Pyknosed Nuclei (%): 10%
  Population Tubulin-Different-Phenotype (%): 16%
  Total Cell Count: 159
[6]
  Population Apoptotic (%): 33%
  Population Fragmented Nuclei (%): 25%
  Population Healthy Nuclei (%): 60%
  Population Hoechst High Intensity Objects (%): 7%
  Population Membrane Permeable-Phenotype (%): 2%
  Population Mitochondria Different-Phenotype (%): 7%
  Population Mitotic Cells (%): 66%
  Population Normal (%): 92%
  Population Pyknosed Nuclei (%): 14%
  Population Tubulin-Different-Phenotype (%): 41%
  Total Cell Count: 180
[7]
  Population Apoptotic (%): 48%
  Population Fragmented Nuclei (%): 16%
  Population Healthy Nuclei (%): 60%
  Population Hoechst High Intensity Objects (%): 3%
  Population Membrane Permeable-Phenotype (%): 0%
  Population Mitochondria Different-Phenotype (%): 2%
  Population Mitotic Cells (%): 51%
  Population Normal (%): 96%
  Population Pyknosed Nuclei (%): 23%
  Population Tubulin-Different-Phenotype (%): 24%
  Total Cell Count: 148
[8]
  Population Apoptotic (%): 41%
  Population Fragmented Nuclei (%): 41%
  Population Healthy Nuclei (%): 44%
  Population Hoechst High Intensity Objects (%): 0%
  Population Membrane Permeable-Phenotype (%): 10%
  Population Mitochondria Different-Phenotype (%): 10%
  Population Mitotic Cells (%): 58%
  Population Normal (%): 99%
  Population Pyknosed Nuclei (%): 13%
  Population Tubulin-Different-Phenotype (%): 41%
  Total Cell Count: 130
[9]
  Population Apoptotic (%): 57%
  Population Fragmented Nuclei (%): 14%
  Population Healthy Nuclei (%): 76%
  Population Hoechst High Intensity Objects (%): 4%
  Population Membrane Permeable-Phenotype (%): 4%
  Population Mitochondria Different-Phenotype (%): 3%
  Population Mitotic Cells (%): 42%
  Population Normal (%): 95%
  Population Pyknosed Nuclei (%): 8%
  Population Tubulin-Different-Phenotype (%): 24%
  Total Cell Count: 167
[10]
  Population Apoptotic (%): 38%
  Population Fragmented Nuclei (%): 26%
  Population Healthy Nuclei (%): 61%
  Population Hoechst High Intensity Objects (%): 5%
  Population Membrane Permeable-Phenotype (%): 0%
  Population Mitochondria Different-Phenotype (%): 9%
  Population Mitotic Cells (%): 61%
  Population Normal (%): 94%
  Population Pyknosed Nuclei (%): 12%
  Population Tubulin-Different-Phenotype (%): 41%
  Total Cell Count: 177
[11]
  Population Apoptotic (%): 61%
  Population Fragmented Nuclei (%): 22%
  Population Healthy Nuclei (%): 61%
  Population Hoechst High Intensity Objects (%): 6%
  Population Membrane Permeable-Phenotype (%): 1%
  Population Mitochondria Different-Phenotype (%): 2%
  Population Mitotic Cells (%): 38%
  Population Normal (%): 93%
  Population Pyknosed Nuclei (%): 15%
  Population Tubulin-Different-Phenotype (%): 21%
  Total Cell Count: 145
[12]
  Population Apoptotic (%): 33%
  Population Fragmented Nuclei (%): 48%
  Population Healthy Nuclei (%): 44%
  Population Hoechst High Intensity Objects (%): 1%
  Population Membrane Permeable-Phenotype (%): 3%
  Population Mitochondria Different-Phenotype (%): 9%
  Population Mitotic Cells (%): 66%
  Population Normal (%): 98%
  Population Pyknosed Nuclei (%): 7%
  Population Tubulin-Different-Phenotype (%): 45%
  Total Cell Count: 127
